Assay results reported in ChEMBL document CHEMBL4038328, “Structure-Guided Optimization of HIV Integrase Strand Transfer Inhibitors” (J Med Chem, 2017).

Legend:
[1] = Inhibition of HIV1 integrase strand transfer activity using 5'-end 32P labeled DNA substrate measured after 2 hrs by PAGE based phosphor imaging method; parameters: species or system Human immunodeficiency virus 1
Summary of the method: (§1)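 Gel-based assay, Mg2+ cofactor: 400 nM integrase with 20 nM DNA substrate 5′-32P-labeled on transferred strand in 50 mM MOPS pH 7.2, 7.5 mM MgCl2, 14 mM 2-mercaptoethanol, inhibitor or DMSO; 2 h at 37 °C. Stopped with formamide/SDS loading buffer; products resolved on 16% denaturing polyacrylamide gels, quantified by phosphorimaging.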

[2] = system: Human immunodeficiency virus 1; experiment: Selectivity ratio of EC50 for VSV-G pseudotyped HIV1 harboring integrase G140S/Q148H mutant infected in HOS cells to EC50 for VSV-G pseudotyped HIV1 harboring wild-type integrase infected in HOS cells; format: functional
Summary of the method: (§2)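 Fold change is the EC50 against the mutant-IN vector divided by the EC50 against the WT-IN vector. Both come from the single-round luciferase infectivity assay in HOS cells, with a 3 h compound pretreatment followed by 48 h infection.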

[3] = system: Human immunodeficiency virus 1; experiment: Antiviral activity against VSV-G pseudotyped HIV1 harboring integrase N155H mutant infected in HOS cells pretreated […] for 3 hrs followed by viral infection measured after 48 hrs by luciferase reporter gene assay; format: functional, cell-based; settings: Human immunodeficiency virus 1, HOS
Summary of the method: (§3)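 Single-round luciferase HIV-1 vector (pNLNgoMIVR−ΔLUC carrying WT or mutant IN) was pseudotyped with VSV-g by calcium phosphate co-transfection of 293 cells, and supernatant was harvested after 48 h. HOS cells were seeded at 4000/well in DMEM with 5% FBS and 5% newborn calf serum. They were pretreated 3 h at 37 °C with 5–0.0001 μM (11 serial dilutions), then infected for 48 h. Luminescence was normalized to untreated cells, and EC50 came from nonlinear regression.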

[4] = system: Human immunodeficiency virus 1; experiment: Selectivity ratio of EC50 for VSV-G pseudotyped HIV1 harboring integrase N155H mutant infected in HOS cells to EC50 for VSV-G pseudotyped HIV1 harboring wild-type integrase infected in HOS cells; format: functional; summary of the method: as §2
[5] = system: Human immunodeficiency virus 1; experiment: Antiviral activity against VSV-G pseudotyped HIV1 harboring wild-type integrase infected in HOS cells pretreated […] for 3 hrs followed by viral infection measured after 48 hrs by luciferase reporter gene assay; format: functional, cell-based; settings: Human immunodeficiency virus 1, HOS; summary of the method: as §3
[6] = system: Human immunodeficiency virus 1; experiment: Selectivity ratio of EC50 for VSV-G pseudotyped HIV1 harboring integrase Y143R mutant infected in HOS cells to EC50 for VSV-G pseudotyped HIV1 harboring wild-type integrase infected in HOS cells; format: functional; summary of the method: as §2
HOS = experiment: Cytotoxicity against HOS cells assessed as reduction in cell viability after 48 hrs by ATPLite luminescence assay; format: cell-based; settings: human, hos, 48 h
Summary of the method: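 HOS cells seeded at 4000 per well the day before, exposed to compounds over 250 to 0.05 μM at 37 °C for 48 h. ATP measured by luminescence after lysis and 20 min signal development at room temperature.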

[7] = system: Human immunodeficiency virus 1; experiment: Antiviral activity against VSV-G pseudotyped HIV1 harboring integrase Y143R mutant infected in HOS cells pretreated […] for 3 hrs followed by viral infection measured after 48 hrs by luciferase reporter gene assay; format: functional, cell-based; settings: Human immunodeficiency virus 1, HOS; summary of the method: as §3
[8] = system: Human immunodeficiency virus 1; experiment: Antiviral activity against VSV-G pseudotyped HIV1 harboring integrase G140S/Q148H double mutant infected in HOS cells pretreated […] for 3 hrs followed by viral infection measured after 48 hrs by luciferase reporter gene assay; format: functional, cell-based; settings: Human immunodeficiency virus 1, HOS; summary of the method: as §3
[9] = Inhibition of HIV1 integrase 3' processing activity using 5'-end 32P labeled DNA substrate measured after 2 hrs by PAGE based phosphor imaging method; parameters: species or system Human immunodeficiency virus 1; summary of the method: as §1
[10] = system: Human immunodeficiency virus 1; experiment: Selectivity ratio of EC50 for VSV-G pseudotyped HIV1 harboring integrase T66I mutant infected in HOS cells to EC50 for VSV-G pseudotyped HIV1 harboring wild-type integrase infected in HOS cells; format: functional; summary of the method: as §2
[11] = system: Human immunodeficiency virus 1; experiment: Antiviral activity against VSV-G pseudotyped HIV1 harboring integrase H51Y mutant infected in HOS cells pretreated […] for 3 hrs followed by viral infection measured after 48 hrs by luciferase reporter gene assay; format: functional, cell-based; settings: Human immunodeficiency virus 1, HOS; summary of the method: as §3
[12] = system: Human immunodeficiency virus 1; experiment: Selectivity ratio of EC50 for VSV-G pseudotyped HIV1 harboring integrase H51Y/R263K double mutant infected in HOS cells to EC50 for VSV-G pseudotyped HIV1 harboring wild-type integrase infected in HOS cells; format: functional; summary of the method: as §2
[13] = system: Human immunodeficiency virus 1; experiment: Selectivity ratio of EC50 for VSV-G pseudotyped HIV1 harboring integrase G118R mutant infected in HOS cells to EC50 for VSV-G pseudotyped HIV1 harboring wild-type integrase infected in HOS cells; format: functional; summary of the method: as §2
[14] = system: Human immunodeficiency virus 1; experiment: Antiviral activity against VSV-G pseudotyped HIV1 harboring integrase T66I mutant infected in HOS cells pretreated […] for 3 hrs followed by viral infection measured after 48 hrs by luciferase reporter gene assay; format: functional, cell-based; settings: Human immunodeficiency virus 1, HOS; summary of the method: as §3
[15] = system: Human immunodeficiency virus 1; experiment: Antiviral activity against VSV-G pseudotyped HIV1 harboring integrase E92Q mutant infected in HOS cells pretreated […] for 3 hrs followed by viral infection measured after 48 hrs by luciferase reporter gene assay; format: functional, cell-based; settings: Human immunodeficiency virus 1, HOS; summary of the method: as §3
[16] = system: Human immunodeficiency virus 1; experiment: Antiviral activity against VSV-G pseudotyped HIV1 harboring integrase H51Y/R263K double mutant infected in HOS cells pretreated […] for 3 hrs followed by viral infection measured after 48 hrs by luciferase reporter gene assay; format: functional, cell-based; settings: Human immunodeficiency virus 1, HOS; summary of the method: as §3
[17] = system: Human immunodeficiency virus 1; experiment: Selectivity ratio of EC50 for VSV-G pseudotyped HIV1 harboring integrase H51Y mutant infected in HOS cells to EC50 for VSV-G pseudotyped HIV1 harboring wild-type integrase infected in HOS cells; format: functional; summary of the method: as §2
[18] = system: Human immunodeficiency virus 1; experiment: Selectivity ratio of EC50 for VSV-G pseudotyped HIV1 harboring integrase E92Q mutant infected in HOS cells to EC50 for VSV-G pseudotyped HIV1 harboring wild-type integrase infected in HOS cells; format: functional; summary of the method: as §2
[19] = system: Human immunodeficiency virus 1; experiment: Antiviral activity against VSV-G pseudotyped HIV1 harboring integrase R263K mutant infected in HOS cells pretreated […] for 3 hrs followed by viral infection measured after 48 hrs by luciferase reporter gene assay; format: functional, cell-based; settings: Human immunodeficiency virus 1, HOS; summary of the method: as §3
[20] = system: Human immunodeficiency virus 1; experiment: Selectivity ratio of EC50 for VSV-G pseudotyped HIV1 harboring integrase R263K mutant infected in HOS cells to EC50 for VSV-G pseudotyped HIV1 harboring wild-type integrase infected in HOS cells; format: functional; summary of the method: as §2
[21] = system: Human immunodeficiency virus 1; experiment: Antiviral activity against VSV-G pseudotyped HIV1 harboring integrase G118R mutant infected in HOS cells pretreated […] for 3 hrs followed by viral infection measured after 48 hrs by luciferase reporter gene assay; format: functional, cell-based; settings: Human immunodeficiency virus 1, HOS; summary of the method: as §3

Row | Structure (SMILES) | IC50 [1] [nM] | Ratio EC50 [2] | EC50 [3] [nM] | Ratio EC50 [4] | EC50 [5] [nM] | Ratio EC50 [6] | CC50 (HOS) [nM] | EC50 [7] [nM] | EC50 [8] [nM] | IC50 [9] [nM] | further results
1 | Nc1c(C(=O)NCc2ccc(F)cc2F)c(=O)n(O)c2ncc(CCC(=O)O)cc12 | 4 | 103 | 10 | 5 | 1.9 | 3 | > 250000 | 4.9 | 195 |  | 
2 | Nc1c(C(=O)NCc2ccc(F)cc2F)c(=O)n(O)c2nc(N3CCCCC3)ccc12 | 54000 |  |  |  |  |  |  |  |  | > 333000 | 
3 | CC(C)NC(=O)/C=C/c1cnc2c(c1)c(N)c(C(=O)NCc1ccc(F)cc1F)c(=O)n2O | 6 | 136 | 12 | 6 | 2.1 | 5 | > 250000 | 11 | 286 |  | 
4 | COC(=O)CNc1c(C(=O)NCc2ccc(F)cc2F)c(=O)n(O)c2nc(OC)ccc12 | 42 |  | 1260 | 39 | 32 | 2 | 12000 | 52 |  | 20000 | 
5 | COc1ccc2c(N)c(C(=O)NCc3ccc(F)cc3F)c(=O)n(O)c2n1 | 11 | 120 | 400 | 13 | 30 | 2 | 2200 | 62 | 3600 | 18000 | 
6 | O=C(NCc1ccc(F)cc1F)c1c(O)c2ccc(N3CCOCC3)nc2n(O)c1=O | 1900 |  |  |  |  |  |  |  |  | > 333000 | 
7 | CN(C)C(=O)/C=C/c1cnc2c(c1)c(N)c(C(=O)NCc1ccc(F)cc1F)c(=O)n2O | 5 | 36 | 15 | 9 | 1.6 | 5 | > 250000 | 7.2 | 58 |  | 
8 | Nc1c(C(=O)NCc2ccc(F)cc2F)c(=O)n(O)c2ncc(CCc3ccccc3)cc12 | 14 | 25 | 21 | 4 | 5.6 | 1 | 18000 | 5.5 | 140 | 48000 | 
9 | COC(=O)CNc1c(C(=O)NCc2ccc(F)cc2F)c(=O)n(O)c2nc(N3CCCCC3)ccc12 | 96000 |  |  |  |  |  |  |  |  | > 333000 | 
10 | COc1ccc2c(O)c(C(=O)NCc3ccc(F)cc3F)c(=O)n(O)c2n1 | 33 |  |  |  | 215 |  | 12000 |  |  | 32000 | 
11 | O=C(NCc1ccc(F)cc1F)c1c(O)c2cc(CCCCCO)cnc2n(O)c1=O | 12 | 1 | 32 | 1 | 24 | 0.3 | > 250000 | 8.3 | 29 | 14300 | 
12 | CC(C)NC(=O)CCc1cnc2c(c1)c(N)c(C(=O)NCc1ccc(F)cc1F)c(=O)n2O | 2 | 3 | 11 | 2 | 5 | 2 | > 250000 | 8.7 | 13 |  | 
13 | CN(C)CCCc1cnc2c(c1)c(N)c(C(=O)NCc1ccc(F)cc1F)c(=O)n2O | 14 | 5 | 29 | 5 | 6.1 | 1 | 5000 | 7 | 32 | 3000 | 
14 | CC(=O)OCCCCCc1cnc2c(c1)c(NCCO)c(C(=O)NCc1ccc(F)cc1F)c(=O)n2O |  | 1 | 10 | 2 | 5.3 | 0.8 | > 100000 | 4.1 | 5.3 |  | Ratio EC50 [10]: 0.2; EC50 [11]: 7.4 nM; Ratio EC50 [12]: 3; Ratio EC50 [13]: 3; EC50 [14]: 1.2 nM; EC50 [15]: 3.8 nM; EC50 [16]: 15 nM; Ratio EC50 [17]: 1; Ratio EC50 [18]: 0.7; EC50 [19]: 3.6 nM; Ratio EC50 [20]: 0.7; EC50 [21]: 15 nM
15 | Nc1c(C(=O)NCc2ccc(F)cc2F)c(=O)n(O)c2ncc(/C=C/C(=O)NCCO)cc12 | 7 |  |  |  | 196 |  | > 250000 |  |  |  | 
16 | CN(C)C(=O)CCc1cnc2c(c1)c(N)c(C(=O)NCc1ccc(F)cc1F)c(=O)n2O | 8 | 12 | 6.8 | 5 | 1.3 | 5 | > 250000 | 6 | 16 |  | 
17 | COC(=O)CNc1c(C(=O)NCc2ccc(F)cc2F)c(=O)n(O)c2ncc(CCCCCO)cc12 | 4 | 13 | 11 | 3 | 3.3 | 1 | > 250000 | 3.5 | 42 | 2100 | 
18 | Nc1c(C(=O)NCc2ccc(F)cc2F)c(=O)n(O)c2nc(N3CCOCC3)ccc12 | 54000 |  |  |  |  |  |  |  |  | > 333000 | 
19 | Nc1c(C(=O)NCc2ccc(F)cc2F)c(=O)n(O)c2ncc(CCCOCCO)cc12 | 2 | 22 | 4.2 | 3 | 1.6 | 0.8 | > 250000 | 1.2 | 35 | 1500 | 
20 | Nc1c(C(=O)NCc2ccc(F)cc2F)c(=O)n(O)c2ncc(CCC(=O)NCCO)cc12 | 2 |  |  |  | 263 |  | > 250000 |  |  |  | 
21 | Nc1c(C(=O)NCc2ccc(F)cc2F)c(=O)n(O)c2ncc(CCCC3CCCCC3)cc12 |  |  | 146 | 3 | 53 | 2 | 27400 | 112 |  | 289000 | 
22 | Nc1c(C(=O)NCc2ccc(F)cc2F)c(=O)n(O)c2ncc(CCCCc3ccccc3)cc12 |  | 12 | 39 | 4 | 11 | 0.4 | 13000 | 4.7 | 128 | 42000 | 
23 | O=C(NCc1ccc(F)cc1F)c1c(O)c2ccc(N3CCCCC3)nc2n(O)c1=O | 70000 |  |  |  |  |  |  |  |  | > 333000 | 
24 | COC(=O)CNc1c(C(=O)NCc2ccc(F)cc2F)c(=O)n(O)c2nc(N3CCOCC3)ccc12 | 6200 |  |  |  |  |  |  |  |  | > 333000 | 
